Compound activity (PubChem)
Myeloid diff MLP = induction of myeloid progenitor differentiation, primary screen, cell-based, flow cytometry, MLPCN library; calls only at 10 µM; ER-HoxA9 myeloid progenitors, lysozyme-GFP differentiation; hit rate 1% among 360,000; AID 624256, 2012;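 active = normalized GFP-positive differentiation at or above the plate's own cutoff, the solvent-only control mean plus 3 SD; inconclusive = no clear call, values can overlap the other calls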;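 note: cells exposed to compound for four days before flow analysis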
Granule exo inh = LAMP-1 surface exposure blockers, TALL-104 cells – cell-based, flow cytometry, MLPCN library, primary screen; TALL-104 LAMP-1 surface exposure; cells stimulated with thapsigargin and PMA; inhibition, % at 10 µM; hit rate 0.66% among 360,000; AID 651702, 2012;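 active = inhibition above about 55%, limit read from the data; inconclusive = no clear call, values can overlap the other calls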
ABCB6 inh MLPCN = ABCB6 transporter inhibitors, primary screen, K562-ABCB6 cells, flow cytometry, MLPCN library. ATP-binding cassette sub-family B member 6 (Homo sapiens), Q9NP58. K562-ABCB6 porphyrin accumulation, 1 h; hits give low values. fluorescence ratio to DMSO, % at 10 µM. hit rate 0.19% among 360,000;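 active = fluorescence ratio to DMSO below 75%, the collection mean minus 3 SD; inconclusive = too few cells collected in the well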;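 note: signal is porphyrin accumulated inside mitochondria; 100% equals median channel fluorescence of DMSO control wells; lower ratio means ABCB6 inhibition with less porphyrin fluorescence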
Target sequence (Q9NP58 whole entry, looked up): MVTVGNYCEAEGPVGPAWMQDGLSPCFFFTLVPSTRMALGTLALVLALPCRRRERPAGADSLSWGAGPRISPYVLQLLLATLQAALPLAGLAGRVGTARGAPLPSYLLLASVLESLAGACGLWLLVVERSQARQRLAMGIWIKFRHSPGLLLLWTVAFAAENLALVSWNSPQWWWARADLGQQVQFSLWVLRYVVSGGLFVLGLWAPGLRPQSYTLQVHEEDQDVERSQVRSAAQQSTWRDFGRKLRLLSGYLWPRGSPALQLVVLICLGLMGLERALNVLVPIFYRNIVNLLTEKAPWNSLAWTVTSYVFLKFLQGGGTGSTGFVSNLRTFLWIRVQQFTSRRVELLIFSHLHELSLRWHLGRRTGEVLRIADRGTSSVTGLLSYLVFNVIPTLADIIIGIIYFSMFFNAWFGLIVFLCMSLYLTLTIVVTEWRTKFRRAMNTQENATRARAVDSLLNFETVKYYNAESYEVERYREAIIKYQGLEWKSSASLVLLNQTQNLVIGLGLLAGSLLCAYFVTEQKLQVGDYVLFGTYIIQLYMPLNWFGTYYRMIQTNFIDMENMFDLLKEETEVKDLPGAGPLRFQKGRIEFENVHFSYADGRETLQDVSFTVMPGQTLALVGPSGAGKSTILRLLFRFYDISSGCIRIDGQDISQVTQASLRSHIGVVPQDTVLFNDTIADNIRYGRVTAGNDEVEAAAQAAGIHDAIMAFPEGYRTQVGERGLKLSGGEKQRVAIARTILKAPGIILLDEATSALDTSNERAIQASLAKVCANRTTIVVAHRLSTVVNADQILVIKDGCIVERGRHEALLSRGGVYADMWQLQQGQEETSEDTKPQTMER
NRP1-CendR mod = modulators of CendR peptide binding to NRP-1, primary screen, biochemical, fluorescence polarization, uHTS. hit rate 0.85% among 360,000. inhibition, % at 25 µM. FAM-RPARPAR peptide binding to NRP-1;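 active = inhibition or corrected inhibition above about 18%, plus a signal ratio from 0.5 to 1.5, limit read from the data, passing the limit was not always enough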
Arrestin-AP2 inh = inhibitors of beta-arrestin/AP2 binding, primary screen, biochemical, GPCR trafficking, flow cytometry; hit rate 0.31% among 340,000; FITC-arrestin peptide / GST-AP2 beads; AP2 beta2 appendage carries R879A mutation; beta-arrestin 1 C-terminal peptide binding to AP2 beta2-adaptin appendage (human); inhibition, % at 10 µM;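 active = inhibition above a set limit, near 3 SD of compounds lacking own fluorescence, cut at about 54% in these data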;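 note: plate controls were DMSO wells for no effect and 5 µM unlabelled arrestin peptide for full effect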
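Measured by: flow cytometry, FL1 (488/535 nm); Material: AP2 appendage R879A on GSH beads; Evaluation: percent response; Timing: pre-incubation 12 min, peptide binding 1 h, room temperature; Also added: 50 nM FITC-arrestin peptide; Medium: PBS with 0.05% Tween 20 and 0.1% BSA.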
ATG4B inh = ATG4B protease inhibitors, primary screen, biochemical, fluorescence, uHTS; Cysteine protease ATG4B (Homo sapiens), Q9Y4P1; ATG4B cleavage of LC3-PLA2, NBD-HPC fluorescence, 1 h; inhibition, % at 8.33 µM; hit rate 0.51% among 340,000; in the data active = inhibition above about 40%
Myeloid diff = inducers of myeloid progenitor differentiation, confirmation, cell-based, GFP/Mac1 flow cytometry, cherry pick 01. shares compounds with Myeloid diff MLP. ER-HoxA9 myeloid progenitors, GFP/Mac1 double-positive flow. calls only. hit rate 2% among 2,300;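 active = share of green or green-and-red cells above 9 and 9% in run 1 or 4 and 3% in run 2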
GFP autofluor = flagged as fluorescent in myeloid differentiation counter-screen. fluorescence response, % (no concentration beside the values). AID 651707. shares compounds with Myeloid diff MLP. hit rate 7.4% among 2,300. ER-HoxA9 myeloid progenitors, no estrogen, GFP autofluorescence flow cytometry; vehicle wells 0%, positive control 100%;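 active = over 5% cells positive for green fluorescent reporter, or over 2% positive for both it and APC stain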;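 note: range taken on the double positive population between DMSO and positive control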
The depositor's hits bear a star; i = inactive; ? = inconclusive; nt = not tested or not shown; + = active, no number. Shown are actives, neighbours in structure and some others; about 3.3% of the full set was active somewhere.

SMILES	Myeloid diff MLP	Granule exo inh	ABCB6 inh MLPCN	NRP1-CendR mod	Arrestin-AP2 inh	ATG4B inh	Myeloid diff	GFP autofluor
CCCc1c(O)nc(SCCN(CC)CC)n(C(=O)c2ccccc2)c1=O	i	-1.8	95.0	-7.1	-4.9	-12.2	nt	nt
Cc1ccc(C)c(N(CC(=O)NC2CCCC2)C(=O)c2oc(C(C)(C)C)cc2C)c1	i	2.2	95.0	1.3	7.4	8.2	i	0.0
C=CCOC(=O)C1=C[C@@H](C2CCCCC2)C[C@@H](OCc2ccc(CO)cc2)O1	i	-1.6	91.0	6.1	2.9	-6.7	nt	nt
O=C(N=C1SC2CS(=O)(=O)CC2N1c1cccc(F)c1)C1CC1 (centres undefined)	i	-4.2	99.0	-1.8	1.6	-3.6	nt	nt
O=C(NCc1ccccn1)c1cc(-c2ccccc2)nc2ccccc12	i	-1.3	98.0	8.1	-1.3	1.6	nt	nt
Cc1cc(C(=O)COc2ccc(F)cc2Br)c(C)n1C1CC1	i	-3.6	96.0	4.4	-2.0	0.5	i	1.5
CC(C)(C)OC(=O)NCCc1nnc(SCc2ccccc2Cl)o1	i	2.6	97.0	16.7	-4.2	3.4	i	0.2
CCN1/C(=C/c2cc[n+](CCCS(=O)(=O)[O-])c3ccccc23)Sc2ccccc21	+	-8.7	291.0	-65.2	25.0	-3.1	i	14.2*
Cc1ccc([C@@H]2CC(=O)[C@@H]3CN(S(=O)(=O)c4ccccc4C)[C@H](c4ccc(Cl)cc4)C[C@@H]3N2S(=O)(=O)c2ccc(C)cc2)cc1	?	-2.1	97.0	-1.5	nt	nt	nt	nt
CCN(CC)S(=O)(=O)c1cc(NC(=O)C(C)OC(=O)c2[nH]c(C)c(C(C)=O)c2C)ccc1C (centres undefined)	i	1.4	93.0	-12.5	-1.7	-3.7	nt	nt
O=C(CSc1nnc2c(n1)[nH]c1ccc(F)cc12)N1CCOCC1	i	-0.8	113.0	-0.1	10.0	1.6	nt	nt
COc1cc(/C=C2\SC(=S)N(CCC(=O)N3CCN(C)CC3)C2=O)cc(OC)c1OC	+	23.4	95.0	-4.3	4.0	-13.8	i	0.0
CCCCC(=O)Nc1c(-c2cccc(OC)c2)c(=O)c2ccccc2n1C	i	1.5	97.0	4.1	5.9	0.5	nt	nt
CN(C(=O)CSc1ncn[nH]1)C1(C#N)CCCCC1	i	-1.4	98.0	2.0	21.3	-2.9	nt	nt
COc1ccc2cc(CN(Cc3cccnc3)Cc3nnnn3Cc3ccccc3)c(=O)[nH]c2c1	nt	nt	nt	nt	nt	-16.7	nt	nt
Cc1ccc(C(=O)CCC(=O)OCC(=O)Nc2ccccc2SCC#N)cc1	+	5.6	175.0	-9.5	-6.2	-40.9	i	88.7*
COc1cc2oc(=O)cc(-c3ccc(-c4ccc(C)cc4)cc3)c2c(OC)c1OC	i	1.1	125.0	5.3	-0.5	-4.3	nt	nt
O=C1NC2(CCCCC2)C(=O)N1/N=C/c1ccc(O)cc1O	+	3.4	95.0	-6.7	10.3	-6.5	i	0.2
N#C/C(=C\Nc1ccc2cn[nH]c2c1)c1nc(-c2ccc(Cl)cc2)cs1	+	24.7	165.0	-46.7	-11.3	0.4	+	0.0
O=C(N/N=C/c1ccc(OC(F)F)cc1OC(F)F)c1ccc(Br)cc1	i	-2.0	97.0	6.6	4.2	-15.2	nt	nt
CCn1cnc2c1c(=O)n(CC(=O)OC)c(=O)n2Cc1ccccc1	i	10.6	84.0	4.4	5.3	-3.7	nt	nt
C#CCOCCOCCOCCNc1nc(N2CCN(C(=O)[C@H](C(C)C)n3cc(CCO)nn3)CC2)nc(N2CCN(C(=O)[C@H]([C@@H](C)CC)n3cc(CCCCN)nn3)CC2)n1	i	3.8	93.0	5.0	-1.3	-17.9	nt	nt
N#Cc1ccc(Sc2ccccn2)c([N+](=O)[O-])c1	i	-2.7	97.0	-1.8	-1.5	-11.1	nt	nt
O=C(Nc1ccc2c(c1)OCO2)C1CCN(Cc2cnn(-c3ccccc3)c2-n2cccc2)CC1	i	0.2	97.0	-4.8	-2.4	-12.7	nt	nt
CSc1nc(N)nc(SCC(=O)Nc2ccc(Cl)cc2)c1C#N	i	-2.4	99.0	-0.2	0.8	0.6	i	0.0
SMILES	Myeloid diff MLP	Granule exo inh	ABCB6 inh MLPCN	NRP1-CendR mod	Arrestin-AP2 inh	ATG4B inh	Myeloid diff	GFP autofluor
CCCN1C(=O)/C(=C\C=C2/Sc3ccccc3N2CCO)SC1=S	+	1.2	359.0	-46.0	-7.5	5.3	i	6.5*
Cc1nc(NCCO)c(C#N)c2c1COC(C)(C)C2	+	-2.5	99.0	-4.3	25.2	-4.8	i	0.6
CCCNC(=O)C1(C)CCN(C(=O)c2ccc3snnc3c2)C1 (centres undefined)	i	20.9	90.0	-7.5	nt	nt	nt	nt
CCCCCC(=O)Nc1sc(C)c(C)c1C#N	i	4.4	106.0	-16.6	-2.3	13.4	i	0.2
O=C(CCCn1c(=S)[nH]c2cc3c(cc2c1=O)OCO3)N1CCN(c2ncccn2)CC1	i	-1.1	105.0	-4.3	8.3	13.5	i	0.3
CCc1ccc(-c2cc(C(=O)N/N=C/c3c[nH]c4ccccc34)[nH]n2)cc1	i	4.7	90.0	-1.7	14.2	1.1	i	2.1
O=C(CN1CCN(c2ccc(F)cc2)CC1)Nc1cc(C(F)(F)F)ccc1Cl	i	5.5	100.0	5.7	-9.8	1.5	i	0.7
CN1C(=S)N(c2cccnc2)C(=O)/C1=C\c1ccc(N(C)C)cc1	+	0.3	133.0	-169.0	-27.4	-3.0	i	3.4
Cc1cc(Cl)ccc1OCC(=O)Nc1cccc(S(=O)(=O)NC2=NCCCCC2)c1	+	0.7	101.0	6.9	-8.0	-1.8	i	0.8
CC(C)C1Cc2ccccc2-c2[nH]c(=S)[nH]c(=O)c21 (centres undefined)	i	-1.3	103.0	2.5	-8.7	-10.1	nt	nt
COc1ccccc1NC(=O)N1CCN(c2ccccc2F)CC1	i	-0.6	i	1.4	8.0	-10.8	i	0.3
Cn1c(=O)[nH]c(=O)c2c1nc(N1CCOCC1)n2CCSc1nc2ccccc2[nH]1	i	-2.0	97.0	0.8	-7.7	0.1	nt	nt
CCOc1ccc(-n2c(C)c3c(C)nnc(C)c3c2C)cc1	i	-4.3	102.0	-24.2	nt	nt	i	42.4*
